Assay [1] has as its system HCT-116. Nature of the assay: Antiproliferative activity against wildtype p53 expressing human HCT-116 cells assessed as inhibition of cell growth incubated for 48 hrs by SRB assay. Format: functional, cell-based. Put shortly:
(§1)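 Isogenic HCT116 p53+/+ and p53−/− pair from B. Vogelstein, grown as monolayers in RPMI-1640 with 2 mM L-glutamine and 10% heat-inactivated FBS at 37 °C, 5% CO2. Cells seeded at 5 × 10^3 per well for 24 h, then given serial dilutions from 0.2 to 50 μM for 48 h. IC50 read by sulforhodamine B staining.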

Assay [2] relates to HCT-116. Nature of the assay: Antiproliferative activity against human HCT-116 cells expressing p53-/- assessed as inhibition of cell growth incubated for 48 hrs by SRB assay. The class given is functional, cell-based. Put shortly: as §1
The subject of a further assay is MDA-MB-231. Nature of the assay: Antiproliferative activity against human MDA-MB-231 cells assessed as inhibition of cell growth incubated for 48 hrs by SRB assay. The class given is functional, cell-based. To be noted: MDA-MB-231, 48 h. Summed up:
(§2)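 MDA-MB-231 and PANC-1 cells grown in high-glucose DMEM (4.5 g L−1) with L-glutamine, sodium pyruvate and 10% heat-inactivated FBS at 37 °C, 5% CO2. After seeding 5 × 10^3 cells per well for 24 h, cells received serial dilutions of 0.2–50 μM for 48 h. IC50 by SRB. Mean ± SD of 3 independent experiments.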

The next assay deals with PANC-1. Kind of assay: Antiproliferative activity against human PANC-1 cells assessed as inhibition of cell growth incubated for 48 hrs by SRB assay. The class given is functional, cell-based. To be noted: PANC-1, 48 h. Put shortly: as §2
Another assay deals with A-375. Nature of the assay: Antiproliferative activity against human A-375 cells assessed as inhibition of cell growth incubated for 48 hrs by SRB assay. Conditions: A-375, 48 h. The class given is functional, cell-based. Put shortly: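 A375 melanoma cells grown as monolayers in RPMI-1640 with 2 mM L-glutamine and 10% heat-inactivated FBS at 37 °C, 5% CO2. Seeded at 5 × 10^3 cells per well for 24 h, then exposed to serial dilutions (0.2–50 μM) for 48 h. IC50 determined by SRB. Mean ± SD of 3 independent experiments.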

Assay [3] can be described thus: Selectivity ratio of IC50 for antiproliferative activity against human HCT-116 cells expressing p53-/- to IC50 for antiproliferative activity against wildtype p53 expressing human HCT-116 cells. The class given is functional.
Assay [4] deals with HCT-116. Kind of assay: Potency index, ratio of test compound IC50 to MANIO IC50 for antiproliferative activity against wildtype p53 expressing human HCT-116 cells assessed as inhibition of cell growth incubated for 48 hrs by SRB assay.
[5] abbreviates: Homo sapiens, HCT-116, 48 h, read-out: IC50.

A value given as a limit tells only on which side of the number the result lay.

Consider `Cc1c(CO)c(CO)c2n1[C@@H](c1cccc3ccccc13)SC2`, for which the IC50 entry in the assay with HCT-116 [1] (hct-116) and in the assay on HCT-116 [2] (hct-116) was “Not Determined(Insoluble)” each time.

For `Cc1c(CO)c(CO)c2n1[C@@H](c1ccc(F)cc1)SC2`, the IC50 in the assay with HCT-116 [1] (setting [5]) was 4.43 µM; with HCT-116 [2] (setting [5]) it was 32.5 µM; in the assay with MDA-MB-231, more than 50 µM; in the assay with PANC-1, 20.2 µM; in the assay with A-375, 36.1 µM.

Turning to `Cc1c(CO)cc2n1[C@@H](c1ccccc1)SC2`, the IC50 in the assay on HCT-116 [1] (setting [5]) is 6.68 µM; in the assay on HCT-116 [2] (setting [5]) it was more than 50 µM; in the assay on MDA-MB-231, more than 50 µM; in the assay on PANC-1, more than 50 µM; in the assay with A-375, 39.5 µM.

With `Cc1cc(CO)c2n1[C@@H](c1ccccc1)SC2`, the IC50 is 29.3 µM with HCT-116 [1] (setting [5]) and more than 50 µM in the assay with HCT-116 [2] (setting [5]).

As for `COc1ccc([C@@H]2SCc3c(CO)c(CO)c(C)n32)cc1`, the IC50 is 1.47 µM in the assay on HCT-116 [1] (setting [5]); 23.5 µM in the assay with HCT-116 [2] (setting [5]); 16.6 µM with MDA-MB-231; more than 50 µM with PANC-1; 22.8 µM in the assay on A-375.

Turning to `Cc1c(CO)cc2n1[C@H](c1ccccc1)SC2`, the IC50 with HCT-116 [1] (setting [5]) amounted to 0.99 µM; in the assay on HCT-116 [2] (setting [5]), 4.33 µM; in the assay with MDA-MB-231, 24.1 µM; with PANC-1, 35 µM; in the assay with A-375 it was 11.8 µM.

On to `Cc1c(CO)c(CO)c2n1[C@@H](c1ccccc1)S(=O)(=O)C2`, for which the IC50 in the assay on HCT-116 [1] (setting [5]) is more than 15 µM; in the assay on HCT-116 [2] (setting [5]) it was more than 50 µM.

`Cc1c(CO)c(CO)c2n1[C@@H](C)SC2`: the IC50 stood at 33.3 µM with HCT-116 [1] (setting [5]) and 46.2 µM with HCT-116 [2] (setting [5]).

In the case of `Cc1c(CO)c(CO)c2n1[C@H](c1ccccc1)SC2(C)C`, the IC50 with HCT-116 [1] (setting [5]) amounted to 24.3 µM; in the assay with HCT-116 [2] (setting [5]), 22.2 µM.

As for `OCc1cn2c(c1CO)CS[C@@H]2c1ccccc1`, the 50% inhibitory concentration (IC50) was 20.3 µM in the assay with HCT-116 [1] (setting [5]) and more than 50 µM in the assay on HCT-116 [2] (setting [5]).

For the compound `Cc1cc(CO)c2n1[C@H](c1ccccc1)SC2`, the IC50 with HCT-116 [1] (setting [5]) was 0.14 µM; in the assay with HCT-116 [2] (setting [5]), 18.1 µM; with MDA-MB-231 it was more than 50 µM; with PANC-1, more than 50 µM; with A-375, more than 50 µM. The Ratio IC50 in assay [3] amounted to 129.

On to `Cc1c(CO)c(CO)c2n1[C@@H](c1ccc(O)cc1)SC2`, for which the results for the IC50 with HCT-116 [1] (setting [5]) and in the assay on HCT-116 [2] (setting [5]) were 16.6 µM and more than 50 µM, respectively.

In the case of `Cc1c(CO)cc2n1CSC2`, the IC50 in the assay with HCT-116 [1] (setting [5]) was 28.3 µM; in the assay with HCT-116 [2] (setting [5]) it was more than 50 µM.

Turning to `Cc1c(CO)c(CO)c2n1[C@@H](c1cccc3cccnc13)SC2`, the IC50 in the assay with HCT-116 [1] (setting [5]) was 7.5 µM; in the assay on HCT-116 [2] (setting [5]), more than 50 µM; with MDA-MB-231, more than 50 µM; in the assay on PANC-1, 17.4 µM; with A-375, 24.4 µM.

With `Cc1c(CO)c(CO)c2n1[C@H](C)SC2`, the figures for the IC50 in the assay with HCT-116 [1] (setting [5]) and in the assay with HCT-116 [2] (setting [5]) were 31.4 µM and 42.7 µM, respectively.

`OCc1nn2c(c1CO)CSC2`: the half-maximal inhibitory concentration (IC50) in the assay on HCT-116 [1] (setting [5]) and with HCT-116 [2] (setting [5]) was more than 50 µM in each case.

`Cc1c(CO)c(CO)c2n1[C@H](c1ccccc1)SC2`: the IC50 in the assay on HCT-116 [2] (setting [5]) was 48.2 µM; in the assay on MDA-MB-231, more than 50 µM; in the assay on PANC-1 it was 42.1 µM; in the assay on A-375, 13.2 µM. Besides, the “Ratio IC50” value in assay [3] was approximately 50.

Take `COc1ccc([C@H]2SCc3c(CO)c(CO)c(C)n32)cc1`: the IC50 is 4.61 µM with HCT-116 [1] (setting [5]); more than 50 µM in the assay on HCT-116 [2] (setting [5]); more than 50 µM in the assay on MDA-MB-231; more than 50 µM with PANC-1; more than 50 µM in the assay with A-375.

Take `Cc1c(CO)c(CO)c2n1[C@@H](Cc1ccccc1)SC2`: the results for the IC50 in the assay with HCT-116 [1] (setting [5]) and in the assay on HCT-116 [2] (setting [5]) were 16.3 µM and 29.1 µM, respectively.

Consider `COc1cc([C@H]2SCc3c(CO)c(CO)c(C)n32)cc(OC)c1OC`, for which the IC50 in the assay with HCT-116 [1] (setting [5]) and with HCT-116 [2] (setting [5]) was more than 50 µM each time.

Regarding `Cc1c(CO)c(CO)c2n1[C@@H](c1ccccc1)SC2`, the IC50 with HCT-116 [1] (setting [5]) is 5.11 µM; with HCT-116 [2] (setting [5]), 51.8 µM; with MDA-MB-231 it was more than 50 µM; with PANC-1, 33.1 µM; in the assay with A-375 it was 14.5 µM. The “Ratio IC50” value in the assay on HCT-116 [4] turned out to be 5.

These data come from ChEMBL document CHEMBL5634206, “Chiral hydroxymethyl-1H,3H-pyrrolo[1,2-c]thiazoles: the search for selective p53-activating agents for colorectal cancer therapy” (RSC Med Chem, 2024).
